Assays:
Assay type in all cases: functional
Plasmodium berghei [1] = experiment: Antimalarial survival activity in Plasmodium berghei infected NMRI mice (Mus musculus) at 30 mg/kg peroral dose (3x daily); conditions: route oral
Procedure, shortened: (§1)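 P. berghei GFP ANKA, 2 × 10⁷ parasitized erythrocytes given intravenously to NMRI mice on day 0. Compound in 70/30 Tween 80/ethanol, diluted 10× with water, given orally at 10 mL/kg at 24, 48 and 72 h postinfection; n = 3 per group. Read-out is average survival in days after infection, with individual survival also given. Cure means no blood parasites by flow cytometry on day 30.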

Plasmodium berghei [2] = experiment: Antimalarial activity as survival time in Plasmodium berghei-infected NMRI mice (Mus musculus) at 10 mg/kg peroral dose three times daily; conditions: route oral; procedure, shortened: as §1
Plasmodium berghei [3] = experiment: Antimalarial survival activity in Plasmodium berghei infected NMRI mice (Mus musculus) at 30 mg/kg peroral dose; conditions: route oral
Procedure, shortened: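 NMRI mice were infected intravenously on day 0 with 2 × 10⁷ P. berghei GFP ANKA parasitized erythrocytes. One oral dose of 30 mg/kg was given 24 h postinfection in 70/30 Tween 80/ethanol diluted 10× with water, at 10 mL/kg; n = 3 per group. Read-out is average survival in days after infection.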

Plasmodium berghei [4] = experiment: Reduced parasitemia in Plasmodium berghei infected NMRI mice (Mus musculus); design: concentration or dose not given beside the values
Procedure, shortened: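 P. berghei GFP ANKA infection (2 × 10⁷ parasitized erythrocytes i.v., day 0) in NMRI mice, n = 3 per group. One oral dose of 1 × 30 mg/kg at 24 h postinfection, in Tween 80/ethanol 70/30 diluted 10× with water. Blood parasitemia on day 3 postinfection by flow cytometry, given as % suppression against untreated infected mice.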

| SMILES | Survival (Plasmodium berghei [1]) | Survival (Plasmodium berghei [2]) | Survival (Plasmodium berghei [3]) | Activity (Plasmodium berghei [4]) |
| --- | --- | --- | --- | --- |
| CNC(=O)N1CCC2(CC1)OCC(C[C@H]1O[C@@H]3O[C@]4(C)CC[C@H]5[C@H](C)CC[C@@H]([C@H]1C)[C@@]35OO4)(C[C@H]1O[C@@H]3O[C@]4(C)CC[C@H]5[C@H](C)CC[C@@H]([C@H]1C)[C@@]35OO4)O2 (stereo partly specified) | >=30 day | 13.3 days | – | – |
| C[C@H]1[C@@H](CC2(C[C@H]3O[C@@H]4O[C@]5(C)CC[C@H]6[C@H](C)CC[C@@H]([C@H]3C)[C@@]46OO5)COCO2)O[C@@H]2O[C@]3(C)CC[C@H]4[C@H](C)CC[C@@H]1[C@@]24OO3 (stereo partly specified) | >=30 day | 11 days | – | – |
| Cc1ccc(COCC(C[C@H]2O[C@@H]3O[C@]4(C)CC[C@H]5[C@H](C)CC[C@@H]([C@H]2C)[C@@]35OO4)C[C@H]2O[C@@H]3O[C@]4(C)CC[C@H]5[C@H](C)CC[C@@H]([C@H]2C)[C@@]35OO4)cc1 (stereo partly specified) | >=30 day | 8 days | – | – |
| C[C@H]1[C@@H](CC2(C[C@H]3O[C@@H]4O[C@]5(C)CC[C@H]6[C@H](C)CC[C@@H]([C@H]3C)[C@@]46OO5)COC3(CCC(=O)CC3)O2)O[C@@H]2O[C@]3(C)CC[C@H]4[C@H](C)CC[C@@H]1[C@@]24OO3 (stereo partly specified) | >=30 day | 16.3 days | 8.3 days | 99.6% |
| C[C@H]1[C@@H](CC2(C[C@H]3O[C@@H]4O[C@]5(C)CC[C@H]6[C@H](C)CC[C@@H]([C@H]3C)[C@@]46OO5)COC3(CCC3)O2)O[C@@H]2O[C@]3(C)CC[C@H]4[C@H](C)CC[C@@H]1[C@@]24OO3 (stereo partly specified) | >=30 day | 7 days | – | – |
| CCOP(=S)(OCC)OCC(C[C@H]1O[C@@H]2O[C@]3(C)CC[C@H]4[C@H](C)CC[C@@H]([C@H]1C)[C@@]24OO3)C[C@H]1O[C@@H]2O[C@]3(C)CC[C@H]4[C@H](C)CC[C@@H]([C@H]1C)[C@@]24OO3 (stereo partly specified) | 24.7 days | 7.7 days | – | – |
| CCN(CC)C(=O)OCC(C[C@H]1O[C@@H]2O[C@]3(C)CC[C@H]4[C@H](C)CC[C@@H]([C@H]1C)[C@@]24OO3)C[C@H]1O[C@@H]2O[C@]3(C)CC[C@H]4[C@H](C)CC[C@@H]([C@H]1C)[C@@]24OO3 (stereo partly specified) | >=30 day | 14 days | 11.7 days | 99.3% |
| C[C@H]1[C@@H](CC2(C[C@H]3O[C@@H]4O[C@]5(C)CC[C@H]6[C@H](C)CC[C@@H]([C@H]3C)[C@@]46OO5)COC3(CCOCC3)O2)O[C@@H]2O[C@]3(C)CC[C@H]4[C@H](C)CC[C@@H]1[C@@]24OO3 (stereo partly specified) | >=30 day | 15.7 days | 9 days | 99.5% |
| C[C@H]1[C@@H](CC(C[C@H]2O[C@@H]3O[C@]4(C)CC[C@H]5[C@H](C)CC[C@@H]([C@H]2C)[C@@]35OO4)=NNC(=O)c2ccncc2)O[C@@H]2O[C@]3(C)CC[C@H]4[C@H](C)CC[C@@H]1[C@@]24OO3 | >=30 day | 17.7 days | 10 days | 99.4% |
| C[C@H]1[C@@H](CC2(C[C@H]3O[C@@H]4O[C@]5(C)CC[C@H]6[C@H](C)CC[C@@H]([C@H]3C)[C@@]46OO5)COC3(CCN(C(=O)c4ccccc4)CC3)O2)O[C@@H]2O[C@]3(C)CC[C@H]4[C@H](C)CC[C@@H]1[C@@]24OO3 (stereo partly specified) | – | 15.7 days | 10 days | 99% |
| C[C@H]1[C@@H](CC(C[C@H]2O[C@@H]3O[C@]4(C)CC[C@H]5[C@H](C)CC[C@@H]([C@H]2C)[C@@]35OO4)C(=O)NCC2CCCCC2)O[C@@H]2O[C@]3(C)CC[C@H]4[C@H](C)CC[C@@H]1[C@@]24OO3 (stereo partly specified) | >=30 day | 7 days | – | – |
| C[C@H]1[C@@H](CC(C[C@H]2O[C@@H]3O[C@]4(C)CC[C@H]5[C@H](C)CC[C@@H]([C@H]2C)[C@@]35OO4)c2nnc(-c3ccc(F)cc3)o2)O[C@@H]2O[C@]3(C)CC[C@H]4[C@H](C)CC[C@@H]1[C@@]24OO3 (stereo partly specified) | – | – | 10 days | 98.8% |
| Cc1noc(C(C[C@H]2O[C@@H]3O[C@]4(C)CC[C@H]5[C@H](C)CC[C@@H]([C@H]2C)[C@@]35OO4)C[C@H]2O[C@@H]3O[C@]4(C)CC[C@H]5[C@H](C)CC[C@@H]([C@H]2C)[C@@]35OO4)n1 (stereo partly specified) | – | – | 13.7 days | 98.9% |
| C[C@H]1[C@@H](CC(C[C@H]2O[C@@H]3O[C@]4(C)CC[C@H]5[C@H](C)CC[C@@H]([C@H]2C)[C@@]35OO4)C(=O)NCC(C)(C)C)O[C@@H]2O[C@]3(C)CC[C@H]4[C@H](C)CC[C@@H]1[C@@]24OO3 (stereo partly specified) | 27.7 days | 6 days | – | – |
| C[C@H]1[C@@H](CC(C[C@H]2O[C@@H]3O[C@]4(C)CC[C@H]5[C@H](C)CC[C@@H]([C@H]2C)[C@@]35OO4)C(=O)NCc2ccncc2)O[C@@H]2O[C@]3(C)CC[C@H]4[C@H](C)CC[C@@H]1[C@@]24OO3 (stereo partly specified) | 11.3 days | 7 days | – | – |
| C[C@H]1[C@@H](CC(O)(COC(=O)c2ccccc2)C[C@H]2O[C@@H]3O[C@]4(C)CC[C@H]5[C@H](C)CC[C@@H]([C@H]2C)[C@@]35OO4)O[C@@H]2O[C@]3(C)CC[C@H]4[C@H](C)CC[C@@H]1[C@@]24OO3 (stereo partly specified) | 20.7 days | 6 days | – | – |
| C[C@H]1[C@@H](CC(C[C@H]2O[C@@H]3O[C@]4(C)CC[C@H]5[C@H](C)CC[C@@H]([C@H]2C)[C@@]35OO4)C(=O)N[C@@H](C)c2ccc(F)cc2)O[C@@H]2O[C@]3(C)CC[C@H]4[C@H](C)CC[C@@H]1[C@@]24OO3 (stereo partly specified) | – | – | 12.7 days | 98.9% |
| C[C@@H]1CC[C@H]2[C@@H](C)C(OC(=O)CCC(=O)[O-])O[C@@H]3O[C@]4(C)CC[C@@H]1[C@]32OO4.[Na+] (stereo partly specified) | 7.2 days | – | 7.6 days | 92% |
| COC(=O)c1ccc(CNC(=O)C(C[C@H]2O[C@@H]3O[C@]4(C)CC[C@H]5[C@H](C)CC[C@@H]([C@H]2C)[C@@]35OO4)C[C@H]2O[C@@H]3O[C@]4(C)CC[C@H]5[C@H](C)CC[C@@H]([C@H]2C)[C@@]35OO4)cc1 (stereo partly specified) | – | 10 days | – | – |
| Cc1ccc(CNC(=O)C(C[C@H]2O[C@@H]3O[C@]4(C)CC[C@H]5[C@H](C)CC[C@@H]([C@H]2C)[C@@]35OO4)C[C@H]2O[C@@H]3O[C@]4(C)CC[C@H]5[C@H](C)CC[C@@H]([C@H]2C)[C@@]35OO4)cc1 (stereo partly specified) | – | – | 10.3 days | 99% |
| CCOC(=O)N1CCC2(CC1)OCC(C[C@H]1O[C@@H]3O[C@]4(C)CC[C@H]5[C@H](C)CC[C@@H]([C@H]1C)[C@@]35OO4)(C[C@H]1O[C@@H]3O[C@]4(C)CC[C@H]5[C@H](C)CC[C@@H]([C@H]1C)[C@@]35OO4)O2 (stereo partly specified) | >=30 day | 14 days | 8.7 days | 99.6% |
| C[C@H]1[C@@H](CC2(C[C@H]3O[C@@H]4O[C@]5(C)CC[C@H]6[C@H](C)CC[C@@H]([C@H]3C)[C@@]46OO5)COC3(CCS(=O)(=O)CC3)O2)O[C@@H]2O[C@]3(C)CC[C@H]4[C@H](C)CC[C@@H]1[C@@]24OO3 | >=30 day | 8.3 days | – | – |
| C[C@H]1[C@@H](CC(O)(COCC#CCOCc2ccc(F)cc2)C[C@H]2O[C@@H]3O[C@]4(C)CC[C@H]5[C@H](C)CC[C@@H]([C@H]2C)[C@@]35OO4)O[C@@H]2O[C@]3(C)CC[C@H]4[C@H](C)CC[C@@H]1[C@@]24OO3 (stereo partly specified) | – | – | 6.3 days | 88% |
| C[C@H]1[C@@H](CC(O)(COCc2ccncc2)C[C@H]2O[C@@H]3O[C@]4(C)CC[C@H]5[C@H](C)CC[C@@H]([C@H]2C)[C@@]35OO4)O[C@@H]2O[C@]3(C)CC[C@H]4[C@H](C)CC[C@@H]1[C@@]24OO3 (stereo partly specified) | >=30 day | 14.7 days | 10 days | 99.2% |

— ChEMBL document CHEMBL1141568, “Malaria-infected mice are cured by oral administration of new artemisinin derivatives” (2008)
